One block for each substance: values may come before it.
Experiments:
[1] = test system: RbAp48 mutants (E126A/E179A; E231A/D248A/N277A/E319A); assay: Pulldown of in vitro translated 35S-labeled mutant RbAp48 by biotinylated FOG-1-; type: binding
Procedure, shortened: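 ³⁵S-labeled RbAp48 mutants made by coupled in vitro transcription/translation in rabbit reticulocyte lysate. About 10 μg biotinylated FOG-1-(1–15) on high-capacity streptavidin beads, in Tris pH 7.4, 300 mm NaCl, 0.5% IGEPAL and EDTA-free protease inhibitor. Lysate (15 μl, plus 45 μl ³⁵S-MTA-1 where stated) with 250 μl beads, 1 h, 4 °C. Bare-bead control; 10% input. Five washes; SDS-PAGE and autoradiography.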

RbAp48 [2] = conditions: RbAp48 expressed in a reticulocyte lysate; cited from earlier work
RbAp48 [3] = assay: Binding of MBD3 N-terminal peptide to RbAp48; conditions: data not shown

Substance: FOG-1-(1–15): chemically synthesized peptide, the 15 N-terminal amino acids of FOG-1
pulldown of E126A/E179A mutant RbAp48 in the presence of MTA-1 ([1]; 45 μl lysate with 35S-labeled MTA-1 added, Fig. 5B lane 10): could be recruited | interaction with RbAp48 in GST pulldown assays (RbAp48 [2]): can interact

binding to RbAp48 (RbAp48 [3]): does not bind measurably
Substance: MERKRWECPALPQGW [N-terminal peptide derived from MBD3]

Substance: biotinylated FOG-1-(1–15): FOG-1-(1–15) peptide bearing an N-terminal biotin tag, immobilized on streptavidin
pulldown of quadruple-point mutant RbAp48 (Glu-231, Asp-248, Asn-277, Glu-319) ([1]; biotinylated peptide on streptavidin beads, Fig. 5A): disrupts binding
